Measured values: PMC8413131 (Oncogene, 2021)

What was measured:
C4-2B MDVR cells = assay: Cell growth assay; format: cell-based; settings: for cell growth, 3 days: FBS, 5 μM Abi, 20 μM Enza, 20 μM Apal, 0.25-1.0 μM ARVibs, Fig.4A-4B
CWR22Rv1 cells = assay: Cell growth assay; format: cell-based; settings: for cell growth, 3 days: CWR22Rv1, FBS, 5 μM Abi, 20 μM Enza, 20 μM Apal, 0.25-1.0 μM ARVibs, Fig.4A-4B
[1] = test system: AR-V7 and AR mutants (T878A, K581R, V716M, L702H); assay: PSA luciferase reporter, AR-V7 and AR mutants in 293 cells; format: cell-based; settings: FBS conditions, 16 hours, Fig.2G
Outline: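 293 cells in FBS medium transfected with vector, AR-V7 or mutant AR (T878A, K581R, L702H, V716M) plus a PSA promoter–luciferase plasmid. Then exposed to anti-androgens or test compound for 16 h before luciferase read-out. Mean ± SD of three independent experiments.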

VCaP xenografts = assay: Relapsed VCaP tumor model, combination with Enza; format: in vivo, mice; settings: relapsed VCaP tumors
wild-type AR (WT-AR) = assay: PSA luciferase reporter, WT-AR in 293 cells; format: cell-based; settings: FBS conditions, 16 hours, Fig.2G
LuCaP 35CR xenografts = assay: LuCaP35CR PDX model, oral administration; format: in vivo, mice; settings: 150 mg/Kg p.o.
[2] = ref [20], [21]; cited from earlier work
AR = assay: Western blot of AR expression in CWR22Rv1 cells; format: cell-based; settings: 1 μM, 16 hours
CWR22Rv1 xenografts = assay: CWR22Rv1 tumor xenografts in SCID mice; format: in vivo; settings: 25 mg/Kg i.p., Supplementary Fig.6B
Outline: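 C.B17 SCID males, 4–5 weeks old, given 3 million CWR22Rv1 cells mixed 1:1 with matrigel s.c. in flank. Randomized at 50–100 mm3 tumor volume. Test compound 25 mg/kg i.p. vs vehicle (15% Cremophor EL, 82.5% PBS, 2.5% DMSO, i.p.). Calipers twice weekly; volume = L×W×W×0.52. Tumors, liver and kidney harvested and weighed after 3 weeks; liver and kidney H&E stained.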

C[C@]12CC[C@H](O)CC1=CC[C@@H]1[C@@H]2CC[C@]2(C)C(c3cccnc3)=CC[C@@H]12 [Abi, abiraterone]
cell growth, 3 days (C4-2B MDVR cells): resistant
cell growth, 3 days (CWR22Rv1 cells): resistant

CNC(=O)c1ccc(N2C(=S)N(c3cnc(C#N)c(C(F)(F)F)c3)C(=O)C23CCC3)cc1F [Apal, apalutamide]
transcriptional activity mediated by AR-V7 and AR mutants [1]: could not suppress
cell growth, 3 days (C4-2B MDVR cells): resistant
cell growth, 3 days (CWR22Rv1 cells): resistant

CNC(=O)c1ccc(N2C(=S)N(c3ccc(C#N)c(C(F)(F)F)c3)C(=O)C2(C)C)cc1F [Enza, enzalutamide]
tumor PSA expression (mouse serum), single treatment (VCaP xenografts; Fig.6F): slightly, but insignificantly, suppressed
tumor growth, single treatment (VCaP xenografts; Enza 20 mg/Kg p.o., ARVib-7 75 mg/Kg orally, Fig.6C-6E): insignificantly inhibited
transcriptional activity mediated by AR-V7 and AR mutants [1]: could not suppress
cell growth, 3 days (C4-2B MDVR cells): resistant
cell growth, 3 days (CWR22Rv1 cells): resistant

CC(O)(CS(=O)(=O)c1ccc(F)cc1)C(=O)Nc1ccc(C#N)c(C(F)(F)F)c1 (centres unmarked) [bicalutamide]
transcriptional activity mediated by AR-V7 and AR mutants [1]: could not suppress
WT-AR transcriptional activity (wild-type AR (WT-AR)): suppress

O=C(Nc1ccc([N+](=O)[O-])cc1Cl)c1cc(Cl)ccc1O [niclosamide]
suppression of tumor growth / tumor volume compared to vehicle control (LuCaP 35CR xenografts; Fig.5C): 50%
tumor PSA expression (mouse serum) (LuCaP 35CR xenografts; Fig.5F): slightly suppressed
bioavailability [2]: ~ 10%
enhancement of Enza treatment (cell growth) (C4-2B MDVR cells; 0.25 μM with 20 μM Enza, 3 days, Supplementary Fig.6E): profoundly enhanced
inhibition of AR expression (AR; dose series, Fig.1C left): 84.42%
inhibition of AR expression (AR; western blot, Fig.1B): 89.73%
mouse body weight (CWR22Rv1 xenografts): did not affect
enhancement of Enza treatment (cell growth) (CWR22Rv1 cells; CWR22Rv1, 0.5 μM with 20 μM Enza, 3 days, Fig.6A): profoundly enhanced
